From ChEMBL document CHEMBL4261552, “4-Hydroxy-N-[3,5-bis(trifluoromethyl)phenyl]-1,2,5-thiadiazole-3-carboxamide: a novel inhibitor of the canonical NF-κB cascade” (Medchemcomm, 2017)

Key:
[1] = molecular target: T1, Inhibitor of nuclear factor kappa-B kinase subunit beta (Homo sapiens, UniProt O14920); assay: Inhibition of human IKKbeta using ERLLDDRHDSGLDSMKDEE as substrate after 60 mins in presence of ATP by ADP-Glo kinase assay
T1 sequence (O14920 whole entry): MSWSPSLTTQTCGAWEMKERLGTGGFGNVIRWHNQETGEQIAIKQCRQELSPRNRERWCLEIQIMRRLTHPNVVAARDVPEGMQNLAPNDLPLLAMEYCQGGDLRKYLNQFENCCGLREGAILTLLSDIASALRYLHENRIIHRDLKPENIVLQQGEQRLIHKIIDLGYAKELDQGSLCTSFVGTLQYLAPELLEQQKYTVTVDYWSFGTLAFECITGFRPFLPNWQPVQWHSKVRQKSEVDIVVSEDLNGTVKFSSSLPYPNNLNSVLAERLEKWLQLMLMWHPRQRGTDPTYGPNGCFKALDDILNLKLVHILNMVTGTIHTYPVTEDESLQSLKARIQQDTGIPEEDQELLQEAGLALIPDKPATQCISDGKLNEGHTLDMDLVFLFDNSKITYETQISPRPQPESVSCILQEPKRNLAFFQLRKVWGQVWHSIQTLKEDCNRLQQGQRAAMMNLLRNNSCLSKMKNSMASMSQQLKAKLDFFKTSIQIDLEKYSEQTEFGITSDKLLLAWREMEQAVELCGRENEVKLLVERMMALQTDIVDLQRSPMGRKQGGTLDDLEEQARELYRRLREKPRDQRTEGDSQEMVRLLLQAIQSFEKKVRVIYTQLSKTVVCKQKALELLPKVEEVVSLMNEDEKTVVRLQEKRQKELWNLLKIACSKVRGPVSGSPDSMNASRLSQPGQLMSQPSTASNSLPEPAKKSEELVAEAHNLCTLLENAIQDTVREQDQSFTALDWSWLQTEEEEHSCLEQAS

[2] = molecular target: T2, Inhibitor of nuclear factor kappa-B kinase subunit beta (Homo sapiens) (UniProt O14920); assay: Inhibition of human IKKbeta at 100 uM using ERLLDDRHDSGLDSMKDEE as substrate after 60 mins in presence of ATP by ADP-Glo kinase assay relative to control
T2 sequence (whole entry): T1 sequence (O14920 whole entry)

[3] = molecular target: T3, Inhibitor of nuclear factor kappa-B kinase subunit alpha (Homo sapiens, UniProt O15111); assay: Inhibition of human IKKalpha using ERLLDDRHDSGLDSMKDEE as substrate after 60 mins in presence of ATP by ADP-Glo kinase assay
T3 sequence (O15111 whole entry): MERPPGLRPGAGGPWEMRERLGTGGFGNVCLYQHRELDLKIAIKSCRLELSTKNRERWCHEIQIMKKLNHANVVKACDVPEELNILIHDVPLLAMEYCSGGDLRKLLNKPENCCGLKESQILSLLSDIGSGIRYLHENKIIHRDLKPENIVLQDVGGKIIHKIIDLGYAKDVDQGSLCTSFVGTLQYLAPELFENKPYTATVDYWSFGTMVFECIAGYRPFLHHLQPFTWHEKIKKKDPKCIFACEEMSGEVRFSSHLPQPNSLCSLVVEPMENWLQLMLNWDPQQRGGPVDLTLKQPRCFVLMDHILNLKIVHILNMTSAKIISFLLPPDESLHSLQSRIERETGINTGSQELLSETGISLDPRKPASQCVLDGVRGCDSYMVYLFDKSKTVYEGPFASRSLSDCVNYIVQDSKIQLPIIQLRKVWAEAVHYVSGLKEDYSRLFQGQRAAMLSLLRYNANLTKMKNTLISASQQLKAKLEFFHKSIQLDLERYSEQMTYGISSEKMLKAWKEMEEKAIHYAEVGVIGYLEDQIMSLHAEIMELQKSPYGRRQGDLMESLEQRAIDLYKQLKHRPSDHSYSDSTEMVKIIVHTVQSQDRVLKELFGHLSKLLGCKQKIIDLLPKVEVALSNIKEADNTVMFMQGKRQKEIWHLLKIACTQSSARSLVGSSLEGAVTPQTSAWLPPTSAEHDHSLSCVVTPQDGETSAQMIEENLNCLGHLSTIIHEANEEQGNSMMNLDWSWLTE

[4] = molecular target: T4, Inhibitor of nuclear factor kappa-B kinase subunit epsilon (Homo sapiens, UniProt Q14164); assay: Inhibition of human IKKepsilon using ERLLDDRHDSGLDSMKDEE as substrate after 60 mins in presence of ATP by ADP-Glo kinase assay
T4 sequence (Q14164 whole entry): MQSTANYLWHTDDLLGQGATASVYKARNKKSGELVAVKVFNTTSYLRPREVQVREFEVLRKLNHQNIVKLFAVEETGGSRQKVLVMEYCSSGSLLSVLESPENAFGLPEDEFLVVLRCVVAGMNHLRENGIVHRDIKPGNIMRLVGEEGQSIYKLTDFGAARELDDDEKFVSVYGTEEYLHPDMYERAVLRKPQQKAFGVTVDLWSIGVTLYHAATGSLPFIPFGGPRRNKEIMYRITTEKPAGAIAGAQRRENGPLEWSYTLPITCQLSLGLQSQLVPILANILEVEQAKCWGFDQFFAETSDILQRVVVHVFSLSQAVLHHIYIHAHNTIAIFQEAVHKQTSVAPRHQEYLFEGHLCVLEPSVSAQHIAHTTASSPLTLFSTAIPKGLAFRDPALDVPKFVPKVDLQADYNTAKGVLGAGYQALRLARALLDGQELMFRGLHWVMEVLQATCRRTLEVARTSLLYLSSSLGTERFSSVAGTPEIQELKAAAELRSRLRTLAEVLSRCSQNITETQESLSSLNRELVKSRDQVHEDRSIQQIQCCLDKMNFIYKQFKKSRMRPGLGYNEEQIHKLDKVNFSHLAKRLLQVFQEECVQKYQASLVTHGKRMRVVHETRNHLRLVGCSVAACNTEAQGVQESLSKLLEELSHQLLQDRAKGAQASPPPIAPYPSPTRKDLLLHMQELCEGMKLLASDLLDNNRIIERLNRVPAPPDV

[5] = molecular target: T5, Inhibitor of nuclear factor kappa-B kinase subunit epsilon (Homo sapiens) (UniProt Q14164); assay: Inhibition of human IKKepsilon at 100 uM using ERLLDDRHDSGLDSMKDEE as substrate after 60 mins in presence of ATP by ADP-Glo kinase assay relative to control
T5 sequence (whole entry): T4 sequence (Q14164 whole entry)

[6] = molecular target: T6, Mitogen-activated protein kinase kinase kinase 14 (Homo sapiens, UniProt Q99558); assay: Inhibition of human NIK using AKDVDQGSLCTSFVGTLQY as substrate after 60 mins in presence of ATP by ADP-Glo kinase assay
Target sequence in this assay (Q99558 whole entry): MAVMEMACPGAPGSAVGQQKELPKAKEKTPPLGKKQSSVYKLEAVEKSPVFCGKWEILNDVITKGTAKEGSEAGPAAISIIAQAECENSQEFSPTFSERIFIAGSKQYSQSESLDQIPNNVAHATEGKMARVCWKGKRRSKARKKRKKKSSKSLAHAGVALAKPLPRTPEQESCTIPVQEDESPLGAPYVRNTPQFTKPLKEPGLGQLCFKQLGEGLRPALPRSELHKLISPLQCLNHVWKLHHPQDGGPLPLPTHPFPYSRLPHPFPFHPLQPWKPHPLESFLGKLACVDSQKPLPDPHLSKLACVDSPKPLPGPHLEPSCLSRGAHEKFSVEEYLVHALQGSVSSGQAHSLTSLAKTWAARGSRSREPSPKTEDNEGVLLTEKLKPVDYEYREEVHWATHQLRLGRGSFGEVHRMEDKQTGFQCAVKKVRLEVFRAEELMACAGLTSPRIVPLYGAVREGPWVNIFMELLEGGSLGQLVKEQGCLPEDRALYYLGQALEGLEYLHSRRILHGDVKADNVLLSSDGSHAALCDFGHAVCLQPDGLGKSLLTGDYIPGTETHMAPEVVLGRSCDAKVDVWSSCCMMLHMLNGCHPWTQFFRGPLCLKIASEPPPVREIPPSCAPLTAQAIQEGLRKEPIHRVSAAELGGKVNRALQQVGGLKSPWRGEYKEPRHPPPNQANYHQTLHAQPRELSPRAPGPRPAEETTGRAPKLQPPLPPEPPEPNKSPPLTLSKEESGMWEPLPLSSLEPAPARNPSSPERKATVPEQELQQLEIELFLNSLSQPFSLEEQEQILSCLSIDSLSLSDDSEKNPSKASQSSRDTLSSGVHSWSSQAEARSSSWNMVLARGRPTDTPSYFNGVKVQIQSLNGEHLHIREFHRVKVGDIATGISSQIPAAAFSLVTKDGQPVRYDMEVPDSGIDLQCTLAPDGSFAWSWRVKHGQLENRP

[7] = molecular target: T6, Mitogen-activated protein kinase kinase kinase 14; assay: Inhibition of human NIK at 100 uM using AKDVDQGSLCTSFVGTLQY as substrate after 60 mins in presence of ATP by ADP-Glo kinase assay relative to control
Target sequence in this assay (Q99558 whole entry, looked up): as the sequence (Q99558 whole entry) above

[8] = molecular target: T1, Inhibitor of nuclear factor kappa-B kinase subunit beta; assay: Inhibition of IKK-beta in human Jurkat cells assessed as reduction in TNFalpha-stimulated IkBalpha degradation preincubated for 60 mins followed by TNFalpha stimulation for 20 mins by immunoblot analysis; assay type: cell-based
[9] = molecular target: T7, Inhibitor of nuclear factor kappa-B kinase subunit alpha (Homo sapiens) (UniProt O15111); assay: Inhibition of human IKKalpha at 100 uM using ERLLDDRHDSGLDSMKDEE as substrate after 60 mins in presence of ATP by ADP-Glo kinase assay relative to control
T7 sequence (whole entry): T3 sequence (O15111 whole entry)

Jurkat = assay: Inhibition of TNFalpha-activated canonical NF-kB signaling pathway in human Jurkat cells assessed as residual activity at 1 uM after 6 hrs by luciferase reporter gene assay relative to control; assay type: cell-based
Outline: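 Jurkat cells nucleofected with 3 µg of NF-κB-RE firefly luciferase and TK-Renilla plasmids (10:1), then cultured 24 h at 37 °C. Compound added for a further 6 h, with TNFα in the last 20 min. Firefly luminescence normalized to Renilla and expressed as % of DMSO+TNFα control; mean ± SD of three experiments.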

MDA-MB-231 [10] = assay: Inhibition of constitutively activated canonical NF-kB signaling pathway in human MDA-MB-231 cells assessed as residual activity at 10 uM after 6 hrs by luciferase reporter gene assay relative to control; assay type: cell-based
Outline: (§1)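 MDA-MB-231 cells (constitutive NF-κB) nucleofected with 3 µg of NF-κB-RE firefly luciferase plus TK-Renilla plasmids (10:1), then cultured 24 h. Compound added for a further 6 h or 24 h, without stimulus. Firefly/Renilla ratio expressed as % of DMSO-treated control; mean ± SD of three independent experiments.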

MDA-MB-231 [11] = assay: Inhibition of constitutively activated canonical NF-kB signaling pathway in human MDA-MB-231 cells assessed as residual activity at 10 uM after 24 hrs by luciferase reporter gene assay relative to control; assay type: cell-based; outline: as §1
MDA-MB-231 [12] = assay: Antiproliferative activity against human MDA-MB-231 cells assessed as DNA content after 72 hrs by Hoechst 33258 staining based fluorescence assay; assay type: functional, cell-based; conditions: MDA-MB-231, 72 h
Outline: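 MDA-MB-231 cells (5 x 10³/well) grown in DMEM with 10% FBS and exposed to 0.001 - 200 µM compound or DMSO vehicle for 72 h. Cells were washed with PBS and lysed in 0.02% SDS in SSC buffer for 1 h at 37 °C. Hoechst 33258 (1 µg/mL) was then added and fluorescence read at ex 355/em 460 nm. IC50 taken by nonlinear regression; mean ± SD of three independent experiments.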

MDA-MB-231 [13] = assay: Cytotoxicity against human MDA-MB-231 cells after 72 hrs by CellTox green assay; assay type: cell-based; conditions: MDA-MB-231, 72 h
Outline: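 MDA-MB-231 cells (5×10^3/well) exposed to 0.001 - 100 µM compound or DMSO vehicle for 72 h. Membrane-integrity loss read by CellTox green fluorescence. IC50 taken by nonlinear regression; mean ± SD of three independent experiments.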

IC50 [1]	inhibition [2]	IC50 [3]	IC50 [4]	inhibition [5]	IC50 [6]	inhibition [7]	IC50 [8]	inhibition [9]	SMILES	Activity (Jurkat)	Activity (MDA-MB-231 [10])	Activity (MDA-MB-231 [11])	IC50 (MDA-MB-231 [12])	IC50 (MDA-MB-231 [13])
> 100 µM	-0.94%	35.5 µM	> 100 µM	25.8%	> 100 µM	-1.1%	> 100 µM		O=C(Nc1cccc(C(F)(F)F)c1)c1nsnc1O					
> 100 µM	8.51%	> 100 µM	> 100 µM	21.9%	> 100 µM	-1.9%	> 100 µM	24.1%	COc1nsnc1C(=O)Nc1cc(C(F)(F)F)cc(C(F)(F)F)c1					
> 100 µM	12.2%	> 100 µM	58.5 µM		> 100 µM	19.3%	6.93 µM	18.6%	O=C(Nc1cc(C(F)(F)F)cc(C(F)(F)F)c1)c1nonc1O					
> 100 µM	2.06%	> 100 µM	> 100 µM	32.1%	> 100 µM	11.8%	1.72 µM	-2.5%	O=C(Nc1cccc(C(F)(F)F)c1)c1nonc1O					
> 100 µM	31.6%	> 100 µM	44.8 µM		> 100 µM	-9.2%	> 100 µM	29.3%	Nc1nonc1C(=O)Nc1cc(C(F)(F)F)cc(C(F)(F)F)c1					
> 100 µM	12.7%	> 100 µM	> 100 µM	17.2%	> 100 µM	7.23%	25.9 µM	12.1%	Cn1cc(C(=O)Nc2cc(C(F)(F)F)cc(C(F)(F)F)c2)c(O)n1					
> 100 µM	5.14%	> 100 µM	> 100 µM	15.3%	> 100 µM	-9.5%	> 100 µM	24.5%	O=C(Nc1cc(C(F)(F)F)cc(C(F)(F)F)c1)c1n[nH]nc1O					
> 100 µM	13.9%	> 100 µM	> 100 µM	14.2%	> 100 µM	24.1%	1.32 µM	13.2%	Cc1c(C(=O)Nc2cc(C(F)(F)F)cc(C(F)(F)F)c2)c(O)nn1C					
> 100 µM	5.19%	> 100 µM	> 100 µM	6.92%	> 100 µM	9.1%	> 100 µM	46.9%	Cn1nc(O)c(C(=O)Nc2cc(C(F)(F)F)cc(C(F)(F)F)c2)n1					
> 100 µM	11.2%	> 100 µM	58.5 µM		> 100 µM	12.1%	> 100 µM	13.1%	Cn1nnc(O)c1C(=O)Nc1cc(C(F)(F)F)cc(C(F)(F)F)c1					

SMILES	IC50 [1]	inhibition [2]	IC50 [3]	IC50 [4]	inhibition [5]	IC50 [6]	inhibition [7]	IC50 [8]	inhibition [9]	Activity (Jurkat)	Activity (MDA-MB-231 [10])	Activity (MDA-MB-231 [11])	IC50 (MDA-MB-231 [12])	IC50 (MDA-MB-231 [13])
O=C(Nc1cc(Cl)cc2c1[nH]c1cnccc12)c1cccnc1	0.087 µM		> 100 µM	> 100 µM		> 100 µM		0.186 µM		38.1%	19.5%	8.67%	0.9 µM	> 100 µM
